Source: ChEMBL document CHEMBL1177752, “Trigoxyphins A-G: diterpenes from Trigonostemon xyphophylloides” (J Nat Prod, 2010)

Assays:
Assay type in all cases: functional, cell-based
A549 = test: Cytotoxicity against human A549 cells after 72 hrs by SRB assay; details: A549, 72 h
HL-60 = test: Cytotoxicity against human HL60 cells after 72 hrs by MTT assay; details: HL-60, 72 h
Outline: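 Cells plated in culture medium in 96-well plates, then treated in triplicate with graded compound concentrations for 72 h at 37 °C. MTT (5 mg/mL solution) added for 4 h, followed by 10% SDS/5% isobutanol/12 mM HCl solubilizer.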

Bel-7402 = test: Cytotoxicity against human Bel7402 cells after 72 hrs by SRB assay; details: Bel-7402, 72 h

Structure (SMILES) | IC50 (A549) [µM] | IC50 (HL-60) [µM] | IC50 (Bel-7402) [µM]
C=C(C)[C@@]12OC3(c4ccccc4)O[C@@H]1[C@@H]1[C@@H]4O[C@]4(C)[C@@H](O)[C@]4(O)C(=O)[C@@H](C)C[C@H]4[C@@]1(O3)[C@H](C)[C@@H]2OC(=O)c1ccccc1 [TRIGOXYPHIN B] | 4.9 | 0.49 | > 10
C=C(C)[C@@]1(OC(C)=O)[C@@H]2OC3(c4ccccc4)O[C@H]1[C@@H](C)[C@@]1(O3)[C@H]2[C@H](OC(C)=O)[C@](C)(OC(=O)c2ccccc2)[C@@H](OC(C)=O)[C@@]2(O)[C@H]1C[C@H](C)[C@@H]2OC(C)=O [TRIGOXYPHIN E] | – | – | > 10
COc1cccc2c1C(=O)c1c(O)c3c(c(O)c1C2=O)C[C@@](O)(C(=O)CO)C[C@@H]3O[C@H]1C[C@H](N)[C@H](O)[C@H](C)O1 [DOXORUBICIN] | 0.17 | 0.04 | 0.12
C=C(C)[C@@]1(O)[C@@H]2OC3(c4ccccc4)O[C@H]1[C@@H](C)[C@@]1(O3)[C@H]2[C@H](OC(C)=O)[C@](C)(OC(=O)c2ccccc2)[C@@H](OC(C)=O)[C@@]2(O)[C@H]1C[C@H](C)[C@@H]2OC(C)=O [TRIGOXYPHIN D] | – | – | > 10
Cc1cc2c(cc1O)C1=CC(=O)[C@@H](O)C(C)(C)C1CC2=O (some centres undefined) [TRIGOXYPHIN G] | – | – | > 10
C=C(C)[C@@]12OC3(c4ccccc4)O[C@@H]1[C@@H]1[C@H](OC(C)=O)[C@@](C)(OC(=O)c4ccccc4)[C@@H](OC(C)=O)[C@@]4(O)[C@@H](C[C@H](C)[C@@H]4OC(C)=O)[C@@]1(O3)[C@H](C)[C@@H]2O [TRIGOXYPHIN F] | – | – | > 10
C=C(C)[C@@]12OC3(c4ccccc4)O[C@@H]1[C@@H]1[C@@H]4O[C@]4(C)[C@@H](OC(C)=O)[C@]4(O)C(=O)[C@@H](C)C[C@H]4[C@@]1(O3)[C@H](C)[C@@H]2OC(=O)c1ccccc1 [TRIGOXYPHIN C] | – | – | > 10
C=C(C)[C@@]12OC3(c4ccccc4)O[C@@H]1[C@@H]1[C@@H]4O[C@]4(C)[C@@H](O)[C@]4(O)C(=O)C(C)=C[C@H]4[C@@]1(O3)[C@H](C)[C@@H]2OC(=O)c1ccccc1 [TRIGOXYPHIN A] | 7.5 | 0.27 | > 10
